Assay results from different studies.
Each line is one published result; the experiments were not run side by side.
PIM1: Serine/threonine-protein kinase pim-1 (PIM1, Homo sapiens, UniProt P11309)
CTSB: Cathepsin B (CTSB, Homo sapiens, UniProt P07858)
CDK2 with cyclin A2: Cyclin-dependent kinase 2, with cyclin A2 (CDK2, Homo sapiens, UniProt P24941)
LGALS4 C-terminal domain: Galectin-4, C-terminal domain (LGALS4, Homo sapiens, UniProt P56470)
CDK2: Cyclin-dependent kinase 2 (CDK2, Homo sapiens, UniProt P24941)

CCCOc1nc(-c2cccc(O)c2)cc(-c2cc3cc(OC)ccc3nc2N2CCOCC2)c1C#N — IC50 (PIM1; enzyme activity, inhibitor): 0.095 µM
CC(C)C[C@H](NC(=O)[C@H](Cc1ccccc1)NC(=O)OCc1ccccc1)C(=O)C=O — IC50 (CTSB; enzyme activity, inhibitor): 4.36 µM
CC(=O)Nc1c(N)nc(SCC(=O)N/N=C/c2ccc([N+](=O)[O-])cc2)[nH]c1=O — IC50 (CDK2 with cyclin A2; enzyme activity, inhibitor): 0.189 µM
COc1cc(N2CCC(N3CCN(C)CC3)CC2)ccc1Nc1ncc(Cl)c(Nc2ccccc2P(C)(C)=O)n1 — Ki (Multidrug and toxin extrusion protein 1 (SLC47A1, Homo sapiens, UniProt Q96FL8); transporter uptake, inhibitor): 0.78 µM
CCOC(=O)[C@H]1O[C@@H]1C(=O)N[C@@H](CC(C)C)C(=O)NCCC(C)C — IC50 (CTSB; enzyme activity, inhibitor): 0.012 µM
NCCCNc1ncnc2c1ncn2[C@@H]1O[C@H](CN(CC#Cc2cccc(C(N)=O)c2)CC[C@H](N)C(=O)O)[C@@H](O)[C@H]1O — IC50 (Nicotinamide N-methyltransferase (NNMT, Homo sapiens, UniProt P40261); enzyme activity, inhibitor, fluorescence): 0.15 µM
CC(=O)c1nn(-c2ccc(C)cc2)/c(=N/N=C(\C)c2ccc(NC(=O)c3ccccc3)cc2)s1 — IC50 (Cyclin-dependent kinase 8, with cyclin C (CDK8, Homo sapiens, UniProt P49336); enzyme activity, inhibitor): 0.267 µM
CCOc1nc(-c2cccc(O)c2)cc(-c2cc3cc(OC)ccc3nc2N2CCOCC2)c1C#N — IC50 (PIM1; enzyme activity, inhibitor): 0.11 µM
CCOC(=O)/C=C/C(=O)[C@H](CC(C)C)NC(=O)[C@H](Cc1ccccc1)NC(=O)[C@H](Cc1ccccc1)N=[N+]=[N-] (mixture of isomers) — IC50 (CTSB; enzyme activity, inhibitor): 0.32 µM
CC(=O)NC1C(OC2C(O)C(CO)OC(OC3C(CO)OC(O)C(O)C3O)C2OC2OC(C)C(O)C(O)C2O)OC(CO)C(O)C1O (stereo not drawn) — Kd (LGALS4 C-terminal domain; binding, NMR): 63 µM
Nc1ccccc1NC(=O)c1ccc(CNc2ccc(NC3=C(Cl)C(=O)c4cccnc4C3=O)cc2)cc1 — IC50 (M-phase inducer phosphatase 3 (Homo sapiens, UniProt P30307); enzyme activity, inhibitor): 0.23 µM
CC(=O)Nc1c(N)nc(SCC(=O)NN)[nH]c1=O — IC50 (CDK2 with cyclin A2; enzyme activity, inhibitor): 0.172 µM
O=C(O)Cc1csc(NC(=O)c2cc3ccccc3[nH]2)n1 — IC50 (CDK2; enzyme activity, inhibitor, ELISA): 1.71 µM
C[C@H]1C[C@H]2[C@@H]3CCC4=CC(=O)C=C[C@]4(C)[C@@]3(Cl)[C@@H](O)C[C@]2(C)[C@@]1(O)C(=O)CO — EC50 (ADGRG3 (Homo sapiens, UniProt Q86Y34); β-arrestin recruitment, agonist): 3.49 µM
CC1OC(OC2C(OC3C(CO)OC(O)C(O)C3O)OC(CO)C(O)C2OC2OC(CO)C(O)C(O)C2O)C(O)C(O)C1O (stereo not drawn) — Kd (LGALS4 C-terminal domain; binding, NMR): 170 µM
COc1ccc2[nH]c(C(=O)Nc3nc(CC(=O)O)cs3)cc2c1 — IC50 (CDK2; enzyme activity, inhibitor, ELISA): 3.19 µM
Cc1ccc2oc(=O)cc(NCCO)c2c1 — IC50 (Alpha-1A adrenergic receptor (Adra1a, Rattus norvegicus, UniProt P43140); calcium signal, antagonist): 1820 µM
CC(C)Oc1ccc(S(=O)(=O)c2ccc(Oc3cc(OCC(N)=O)c(C(=O)C(Cl)Cl)cc3[N+](=O)[O-])cc2)cc1 — IC50 ([Pyruvate dehydrogenase (acetyl-transferring)] kinase isozyme 4, mitochondrial (PDK4, Homo sapiens, UniProt Q16654); enzyme activity, inhibitor, ATP luminescence): 17.2 µM
